Reference: ChEMBL document CHEMBL1806372, “Cytotoxic ring A-modified steroid analogues derived from Grundmann's ketone” (Eur J Med Chem, 2011)

How the values were obtained:
Type in all cases: functional
OVCAR-3 [1] = experiment: Growth inhibition of human OVCAR3 cells after 48 hrs by sulforhodamine B assay; details: OVCAR-3, 48 h
In short: (§1)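 GI50, TGI and LC50 were derived from log concentration versus % growth inhibition curves for each cell line. GI50 is the concentration giving a 50% decrease in net cell growth. Insensitive lines are reported as greater than the highest concentration.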

COLO 205 [2] = experiment: Cytotoxicity against human COLO205 cells after 48 hrs by sulforhodamine B assay; details: COLO 205, 48 h, read-out: LC50 (the source's name)
In short: (§2)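 NCI 60 human tumour cell line panel run to the NCI protocol. GI50, TGI and LC50 come from log concentration vs % growth inhibition curves for each cell line. Lines insensitive at the top concentration are reported with ">".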

SF-539 = experiment: Cytotoxicity against human SF539 cells after 48 hrs by sulforhodamine B assay; details: SF-539, 48 h, read-out: LC50 (the source's name); in short: as §2
NCI-H522 = experiment: Growth inhibition of human NCI-H522 cells after 48 hrs by sulforhodamine B assay; details: NCI-H522, 48 h; in short: as §1
A549 [3] = experiment: Cytotoxicity against human A549 cells after 48 hrs by sulforhodamine B assay; details: A549, 48 h, read-out: LC50 (the source's name); in short: as §2
NCI-H460 = experiment: Growth inhibition of human NCI-H460 cells after 48 hrs by sulforhodamine B assay; details: NCI-H460, 48 h; in short: as §1
CCRF-CEM [4] = experiment: Growth inhibition of human CCRF-CEM cells after 48 hrs by sulforhodamine B assay
In short: (§3)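 From log concentration versus % growth curves, GI50 (50% decrease in net growth), TGI (total growth inhibition) and LC50 (net 50% loss of initial cells) are derived for each line.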

M14 = experiment: Growth inhibition of human M14 cells after 48 hrs by sulforhodamine B assay; details: M14, 48 h; in short: as §3
HL-60(TB) = experiment: Cytotoxicity against human HL-60(TB) cells after 48 hrs by sulforhodamine B assay; details: HL-60, 48 h, read-out: LC50 (the source's name); in short: as §2
CCRF-CEM [5] = experiment: Cytotoxicity against human CCRF-CEM cells after 48 hrs by sulforhodamine B assay; details: read-out: LC50 (the source's name); in short: as §2
HCT-116 = experiment: Growth inhibition of human HCT116 cells after 48 hrs by sulforhodamine B assay; details: HCT-116, 48 h; in short: as §3
RPMI-8226 [6] = experiment: Cytotoxicity against human RPMI8226 cells after 48 hrs by sulforhodamine B assay; details: RPMI-8226, 48 h, read-out: LC50 (the source's name); in short: as §2
NCI/ADR-RES = experiment: Growth inhibition of human NCI/ADR-RES cells after 48 hrs by sulforhodamine B assay; in short: as §1
SF-295 = experiment: Growth inhibition of human SF295 cells after 48 hrs by sulforhodamine B assay; details: SF-295, 48 h; in short: as §1
UACC-257 = experiment: Growth inhibition of human UACC257 cells after 48 hrs by sulforhodamine B assay; details: UACC-257, 48 h
In short: (§4)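 NCI 60-cell panel five-dose assay. GI50, TGI and LC50 are derived from log concentration versus % growth inhibition curves. Cell lines insensitive at the top concentration are given a ">" prefix.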

HCT-15 = experiment: Cytotoxicity against human HCT15 cells after 48 hrs by sulforhodamine B assay; details: HCT-15, 48 h, read-out: LC50 (the source's name); in short: as §2
RPMI-8226 [7] = experiment: Growth inhibition of human RPMI8226 cells after 48 hrs by sulforhodamine B assay; details: RPMI-8226, 48 h; in short: as §1
SK-MEL-5 = experiment: Growth inhibition of human SK-MEL-5 cells after 48 hrs by sulforhodamine B assay; details: SK-MEL-5, 48 h; in short: as §1
SK-MEL-28 = experiment: Growth inhibition of human SK-MEL-28 cells after 48 hrs by sulforhodamine B assay; details: SK-MEL-28, 48 h; in short: as §1
MDA-MB-231 = experiment: Cytotoxicity against human MDA-MB-231 cells after 48 hrs by sulforhodamine B assay; details: MDA-MB-231, 48 h, read-out: LC50 (the source's name); in short: as §2
786-0 = experiment: Growth inhibition of human 786-0 cells after 48 hrs by sulforhodamine B assay; details: 786-0, 48 h; in short: as §3
HOP-92 = experiment: Growth inhibition of human HOP92 cells after 48 hrs by sulforhodamine B assay; details: HOP-92, 48 h; in short: as §3
LOX IMVI = experiment: Growth inhibition of human LOXIMVI cells after 48 hrs by sulforhodamine B assay; in short: as §3
UACC-62 = experiment: Growth inhibition of human UACC62 cells after 48 hrs by sulforhodamine B assay; details: UACC-62, 48 h; in short: as §4
K562 = experiment: Cytotoxicity against human K562 cells after 48 hrs by sulforhodamine B assay; details: K562, 48 h, read-out: LC50 (the source's name); in short: as §2
OVCAR-3 [8] = experiment: Cytotoxicity against human OVCAR3 cells after 48 hrs by sulforhodamine B assay; details: OVCAR-3, 48 h, read-out: LC50 (the source's name); in short: as §2
OVCAR-8 = experiment: Growth inhibition of human OVCAR8 cells after 48 hrs by sulforhodamine B assay; details: OVCAR-8, 48 h; in short: as §1
COLO 205 [9] = experiment: Growth inhibition of human COLO205 cells after 48 hrs by sulforhodamine B assay; details: COLO 205, 48 h; in short: as §3
A549 [10] = experiment: Growth inhibition of human A549 cells after 48 hrs by sulforhodamine B assay; details: A549, 48 h; in short: as §3
SK-OV-3 = experiment: Cytotoxicity against human SKOV3 cells after 48 hrs by sulforhodamine B assay; details: SK-OV-3, 48 h, read-out: LC50 (the source's name); in short: as §2
PC-3 = experiment: Growth inhibition of human PC3 cells after 48 hrs by sulforhodamine B assay; details: PC-3, 48 h; in short: as §1
NCI-H226 = experiment: Growth inhibition of human NCI-H226 cells after 48 hrs by sulforhodamine B assay; details: NCI-H226, 48 h; in short: as §1
OVCAR-5 = experiment: Cytotoxicity against human OVCAR5 cells after 48 hrs by sulforhodamine B assay; details: OVCAR-5, 48 h, read-out: LC50 (the source's name); in short: as §2
BT-549 = experiment: Cytotoxicity against human BT549 cells after 48 hrs by sulforhodamine B assay; details: BT-549, 48 h, read-out: LC50 (the source's name); in short: as §2
KM12 = experiment: Cytotoxicity against human KM12 cells after 48 hrs by sulforhodamine B assay; details: KM12, 48 h, read-out: LC50 (the source's name); in short: as §2

Structure (SMILES): CC(C)CCC[C@@H](C)[C@H]1CC[C@H]2C3=CCn4c(=O)ccc(=O)n4[C@@H]3CC[C@]12C
- GI50 (OVCAR-3 [1]): 861 nM
- TGI (OVCAR-3 [1]): 2110 nM
- CC50 (COLO 205 [2]): 2360 nM
- CC50 (SF-539): 5640 nM
- GI50 (NCI-H522): 175 nM
- TGI (NCI-H522): 459 nM
- CC50 (A549 [3]): 4040 nM
- GI50 (NCI-H460): 739 nM
- TGI (NCI-H460): 2250 nM
- GI50 (CCRF-CEM [4]): 360 nM
- TGI (CCRF-CEM [4]): > 100000 nM
- GI50 (M14): 285 nM
- TGI (M14): 1010 nM
- CC50 (HL-60(TB)): > 100000 nM
- CC50 (CCRF-CEM [5]): > 100000 nM
- GI50 (HCT-116): 142 nM
- TGI (HCT-116): 291 nM
- CC50 (RPMI-8226 [6]): > 100000 nM
- GI50 (NCI/ADR-RES): 417 nM
- TGI (NCI/ADR-RES): 1900 nM
- GI50 (SF-295): 110 nM
- TGI (SF-295): 627 nM
- GI50 (UACC-257): 433 nM
- TGI (UACC-257): 1550 nM
- CC50 (HCT-15): > 100000 nM
- GI50 (RPMI-8226 [7]): 181 nM
- TGI (RPMI-8226 [7]): 601 nM
- GI50 (SK-MEL-5): 563 nM
- TGI (SK-MEL-5): 1830 nM
- GI50 (SK-MEL-28): 512 nM
- TGI (SK-MEL-28): 1650 nM
- CC50 (MDA-MB-231): 6250 nM
- GI50 (786-0): 713 nM
- TGI (786-0): 1950 nM
- GI50 (HOP-92): 175 nM
- TGI (HOP-92): 1030 nM
- GI50 (LOX IMVI): 288 nM
- TGI (LOX IMVI): 1050 nM
- GI50 (UACC-62): 544 nM
- TGI (UACC-62): 1950 nM
- CC50 (K562): > 100000 nM
- CC50 (OVCAR-3 [8]): 4780 nM
- GI50 (OVCAR-8): 317 nM
- TGI (OVCAR-8): 1580 nM
- GI50 (COLO 205 [9]): 255 nM
- TGI (COLO 205 [9]): 623 nM
- GI50 (A549 [10]): 325 nM
- TGI (A549 [10]): 1240 nM
- CC50 (SK-OV-3): 5470 nM
- GI50 (PC-3): 243 nM
- TGI (PC-3): 1110 nM
- GI50 (NCI-H226): 1270 nM
- TGI (NCI-H226): 3260 nM
- CC50 (OVCAR-5): 7840 nM
- CC50 (BT-549): 2970 nM
- CC50 (KM12): 4440 nM

Structure (SMILES): CC(C)CCC[C@@H](C)[C@H]1CC[C@H]2C3=CC[C@@H]4C(=O)C=CC(=O)[C@@H]4[C@@H]3CC[C@]12C
- GI50 (OVCAR-3 [1]): 502 nM
- TGI (OVCAR-3 [1]): > 100000 nM
- CC50 (COLO 205 [2]): > 536 nM
- CC50 (SF-539): > 100000 nM
- GI50 (NCI-H522): 803 nM
- TGI (NCI-H522): > 100000 nM
- CC50 (A549 [3]): > 100000 nM
- GI50 (NCI-H460): 333 nM
- TGI (NCI-H460): 5590 nM
- GI50 (CCRF-CEM [4]): 189 nM
- TGI (CCRF-CEM [4]): > 100000 nM
- GI50 (M14): 299 nM
- CC50 (HL-60(TB)): > 100000 nM
- CC50 (CCRF-CEM [5]): > 100000 nM
- GI50 (HCT-116): 55 nM
- TGI (HCT-116): 1030 nM
- CC50 (RPMI-8226 [6]): > 100000 nM
- GI50 (NCI/ADR-RES): 275 nM
- GI50 (SF-295): 141 nM
- TGI (SF-295): 539 nM
- GI50 (UACC-257): 230 nM
- TGI (UACC-257): 610 nM
- CC50 (HCT-15): > 100000 nM
- GI50 (RPMI-8226 [7]): 107 nM
- TGI (RPMI-8226 [7]): 2230 nM
- GI50 (SK-MEL-5): 309 nM
- TGI (SK-MEL-5): 1000 nM
- GI50 (SK-MEL-28): 302 nM
- CC50 (MDA-MB-231): > 100000 nM
- GI50 (786-0): 311 nM
- TGI (786-0): 1500 nM
- GI50 (HOP-92): 28 nM
- TGI (HOP-92): 86 nM
- GI50 (LOX IMVI): 227 nM
- TGI (LOX IMVI): 1170 nM
- GI50 (UACC-62): 752 nM
- TGI (UACC-62): > 100000 nM
- CC50 (K562): > 100000 nM
- CC50 (OVCAR-3 [8]): > 100000 nM
- GI50 (OVCAR-8): 58 nM
- TGI (OVCAR-8): 1180 nM
- GI50 (COLO 205 [9]): 80 nM
- TGI (COLO 205 [9]): 220 nM
- GI50 (A549 [10]): 58 nM
- TGI (A549 [10]): 780 nM
- CC50 (SK-OV-3): > 100000 nM
- GI50 (PC-3): 59 nM
- TGI (PC-3): 1570 nM
- GI50 (NCI-H226): 480 nM
- CC50 (OVCAR-5): > 100000 nM
- CC50 (BT-549): > 100000 nM
- CC50 (KM12): > 100000 nM
